These results are taken from PMC6688905 (Journal of medicinal chemistry, 2018).

Each structure is given as a SMILES string. “Also recorded” adds a separate entry of the source. Bounds are passed on as bounds.

One may read the GI50 as the concentration at which growth is held to half of that of the control.

The nature of series [1]: NMR-based reactivity of electrophile toward Nα-acetyl lysine. The class given is physicochemical. The settings on record: 100 mM phosphate buffer pH 7.4, ten-fold excess of N^α-acetyl lysine, 25 °C.
For series [2], the target named is c-Jun N-terminal kinase 2 (JNK2) (Homo sapiens, UniProt P45984). Nature of the series: KINOMEscan kinase selectivity panel. The class given is binding. To be noted: 1 μM.
Chain of c-Jun N-terminal kinase 2 (JNK2) (P45984 whole entry): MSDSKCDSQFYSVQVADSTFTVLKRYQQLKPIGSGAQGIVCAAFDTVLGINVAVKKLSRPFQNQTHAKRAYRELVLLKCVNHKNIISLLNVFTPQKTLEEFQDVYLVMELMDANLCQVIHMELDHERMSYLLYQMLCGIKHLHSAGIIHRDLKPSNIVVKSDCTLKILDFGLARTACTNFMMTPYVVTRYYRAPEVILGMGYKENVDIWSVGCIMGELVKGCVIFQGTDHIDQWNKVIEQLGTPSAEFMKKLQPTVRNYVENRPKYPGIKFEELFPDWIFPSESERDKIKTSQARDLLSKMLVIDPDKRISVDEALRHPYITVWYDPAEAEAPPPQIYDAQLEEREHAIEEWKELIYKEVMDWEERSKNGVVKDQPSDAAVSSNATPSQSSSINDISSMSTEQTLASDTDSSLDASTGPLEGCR
For series [3], the target named is PI3Kα (Homo sapiens, UniProt P42336). The series is described as follows: KINOMEscan kinase selectivity panel. The class given is binding. To be noted: 1 μM.
Chain of PI3Kα (P42336 whole entry): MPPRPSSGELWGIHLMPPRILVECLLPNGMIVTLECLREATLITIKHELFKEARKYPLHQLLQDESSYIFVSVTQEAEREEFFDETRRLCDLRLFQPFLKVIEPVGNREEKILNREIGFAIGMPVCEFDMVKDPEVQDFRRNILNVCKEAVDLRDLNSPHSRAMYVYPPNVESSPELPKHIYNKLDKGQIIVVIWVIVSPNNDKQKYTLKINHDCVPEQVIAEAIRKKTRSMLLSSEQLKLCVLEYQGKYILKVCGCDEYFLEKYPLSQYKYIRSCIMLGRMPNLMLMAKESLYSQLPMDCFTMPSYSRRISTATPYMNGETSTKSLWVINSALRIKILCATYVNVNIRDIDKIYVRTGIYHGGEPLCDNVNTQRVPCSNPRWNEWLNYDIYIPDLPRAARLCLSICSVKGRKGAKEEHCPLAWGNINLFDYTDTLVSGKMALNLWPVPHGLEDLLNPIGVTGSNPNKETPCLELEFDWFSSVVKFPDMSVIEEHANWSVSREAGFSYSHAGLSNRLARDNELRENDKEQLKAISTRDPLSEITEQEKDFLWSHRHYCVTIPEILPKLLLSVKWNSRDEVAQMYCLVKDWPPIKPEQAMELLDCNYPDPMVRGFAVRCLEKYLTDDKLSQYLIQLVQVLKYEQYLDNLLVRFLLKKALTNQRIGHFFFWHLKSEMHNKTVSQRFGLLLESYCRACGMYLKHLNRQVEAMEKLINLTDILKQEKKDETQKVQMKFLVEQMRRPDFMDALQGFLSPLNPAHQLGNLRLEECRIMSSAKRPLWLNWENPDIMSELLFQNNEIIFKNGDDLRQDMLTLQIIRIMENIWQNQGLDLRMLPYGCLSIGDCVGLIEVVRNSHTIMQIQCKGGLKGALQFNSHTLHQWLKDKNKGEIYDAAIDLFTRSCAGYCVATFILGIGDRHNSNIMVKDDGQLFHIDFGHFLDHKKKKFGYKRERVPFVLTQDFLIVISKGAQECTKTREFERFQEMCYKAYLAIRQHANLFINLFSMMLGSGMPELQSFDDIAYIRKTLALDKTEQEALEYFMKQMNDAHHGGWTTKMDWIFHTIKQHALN
The target of series [4] is PI3Kα (p110α/p85α) (Homo sapiens, UniProt P42336). Nature of the series: MS timecourse for covalent modification of PI3K. To be noted: 4 μM neolymphostin A with 2 μM PI3Kα.
Chain of PI3Kα (p110α/p85α) (P42336 whole entry, species assumed): as the sequence (P42336 whole entry) above
Chain of PI3Kα (p110α/p85α) (P27986 whole entry partner, species assumed): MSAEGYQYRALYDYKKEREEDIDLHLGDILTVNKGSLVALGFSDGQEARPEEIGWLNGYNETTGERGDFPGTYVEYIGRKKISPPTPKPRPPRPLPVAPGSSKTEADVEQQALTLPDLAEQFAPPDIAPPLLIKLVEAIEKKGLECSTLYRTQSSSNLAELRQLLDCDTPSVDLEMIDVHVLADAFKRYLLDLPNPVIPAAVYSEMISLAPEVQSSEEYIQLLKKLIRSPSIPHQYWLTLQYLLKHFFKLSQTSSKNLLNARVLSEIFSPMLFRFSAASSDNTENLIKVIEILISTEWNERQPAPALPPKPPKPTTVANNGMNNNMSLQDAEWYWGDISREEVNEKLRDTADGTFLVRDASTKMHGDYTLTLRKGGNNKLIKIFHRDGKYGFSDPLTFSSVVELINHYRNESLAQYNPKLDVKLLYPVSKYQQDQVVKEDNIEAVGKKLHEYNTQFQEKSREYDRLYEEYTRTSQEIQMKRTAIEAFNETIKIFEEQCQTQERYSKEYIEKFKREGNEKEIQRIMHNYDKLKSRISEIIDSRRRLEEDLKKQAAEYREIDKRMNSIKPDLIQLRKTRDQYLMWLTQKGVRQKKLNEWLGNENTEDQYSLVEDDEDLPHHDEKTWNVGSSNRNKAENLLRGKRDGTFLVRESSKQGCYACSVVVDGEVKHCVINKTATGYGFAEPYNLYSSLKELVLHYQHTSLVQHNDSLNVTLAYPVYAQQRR
The target of series [5] is T1, aurora kinase A (AURKA) (Homo sapiens, UniProt O14965).
T1 sequence (O14965 1-403): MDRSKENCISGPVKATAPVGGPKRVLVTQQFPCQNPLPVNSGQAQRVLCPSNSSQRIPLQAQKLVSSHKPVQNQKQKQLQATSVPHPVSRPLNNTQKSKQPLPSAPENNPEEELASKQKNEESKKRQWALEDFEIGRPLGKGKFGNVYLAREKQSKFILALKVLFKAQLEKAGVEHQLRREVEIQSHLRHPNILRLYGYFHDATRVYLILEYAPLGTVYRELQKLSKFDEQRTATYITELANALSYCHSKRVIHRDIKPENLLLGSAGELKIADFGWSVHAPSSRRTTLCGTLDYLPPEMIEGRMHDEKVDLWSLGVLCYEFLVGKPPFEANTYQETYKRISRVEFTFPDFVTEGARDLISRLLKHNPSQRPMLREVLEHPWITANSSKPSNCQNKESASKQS
Nature of the series: KINOMEscan kinase selectivity panel. The series is classed as binding. To be noted: 1 μM.

The subject of series [6] is AKT phosphorylation (Ser473, Thr308) in EGF-stimulated HeLa cells. The series is described as follows: PI3K inhibition in live cells, Western blot of AKT phosphorylation. The settings on record: serum-starved HeLa cells, 10 min pretreatment, EGF stimulation. The class given is cell-based. The essentials:
(§1)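 HeLa cells were serum-starved overnight, then pretreated 10 min with test compound at the indicated concentrations and stimulated with 10 ng mL−1 EGF for 5 min. Cells were lysed in boiling SDS sample buffer and protein was quantified at 660 nm. Equal protein was run on SDS-PAGE, Western-blotted with ECL detection, and probed for AKT, pAKT Ser473/Thr308, ERK1/2, pERK1/2 Thr202/Tyr204, EGFR, pEGFR Tyr1068 and GAPDH.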
In general terms: In western blotting, separated proteins are transferred to a membrane and probed.

Series [7] deals with National Cancer Institute 60-cell line panel. Nature of the series: NCI 60-cell line anticancer screen. The series is classed as cell-based. To be noted: read-out: GI50 values. Summed up: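 Cancer cell lines covering leukemia, non-small cell lung, colon, CNS, melanoma, ovarian, renal, prostate and breast were tested with 5-point dose-response curves, top concentration 50 μM. GI50, TGI and LC50 were calculated from the curves.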

Series [8] deals with c-Jun N-terminal kinase 1 (JNK1) (Homo sapiens, UniProt P45983). Nature of the series: KINOMEscan kinase selectivity panel. The series is classed as binding. The settings on record: 1 μM.
Chain of c-Jun N-terminal kinase 1 (JNK1) (P45983 whole entry): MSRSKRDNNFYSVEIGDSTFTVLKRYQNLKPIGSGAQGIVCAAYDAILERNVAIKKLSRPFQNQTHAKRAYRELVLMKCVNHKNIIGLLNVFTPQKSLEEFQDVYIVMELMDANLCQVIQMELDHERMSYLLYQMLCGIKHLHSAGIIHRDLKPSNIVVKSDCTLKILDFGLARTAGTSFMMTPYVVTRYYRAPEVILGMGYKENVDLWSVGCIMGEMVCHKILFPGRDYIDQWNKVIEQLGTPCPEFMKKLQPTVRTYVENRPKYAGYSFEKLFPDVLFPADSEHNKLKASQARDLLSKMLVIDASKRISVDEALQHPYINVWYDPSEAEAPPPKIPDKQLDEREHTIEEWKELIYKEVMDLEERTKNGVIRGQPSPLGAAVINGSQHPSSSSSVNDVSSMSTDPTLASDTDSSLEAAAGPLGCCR
The target of series [9] is T2, Polo-like kinase 4 (PLK4) (Homo sapiens, UniProt O00444).
T2 sequence (O00444 1-970): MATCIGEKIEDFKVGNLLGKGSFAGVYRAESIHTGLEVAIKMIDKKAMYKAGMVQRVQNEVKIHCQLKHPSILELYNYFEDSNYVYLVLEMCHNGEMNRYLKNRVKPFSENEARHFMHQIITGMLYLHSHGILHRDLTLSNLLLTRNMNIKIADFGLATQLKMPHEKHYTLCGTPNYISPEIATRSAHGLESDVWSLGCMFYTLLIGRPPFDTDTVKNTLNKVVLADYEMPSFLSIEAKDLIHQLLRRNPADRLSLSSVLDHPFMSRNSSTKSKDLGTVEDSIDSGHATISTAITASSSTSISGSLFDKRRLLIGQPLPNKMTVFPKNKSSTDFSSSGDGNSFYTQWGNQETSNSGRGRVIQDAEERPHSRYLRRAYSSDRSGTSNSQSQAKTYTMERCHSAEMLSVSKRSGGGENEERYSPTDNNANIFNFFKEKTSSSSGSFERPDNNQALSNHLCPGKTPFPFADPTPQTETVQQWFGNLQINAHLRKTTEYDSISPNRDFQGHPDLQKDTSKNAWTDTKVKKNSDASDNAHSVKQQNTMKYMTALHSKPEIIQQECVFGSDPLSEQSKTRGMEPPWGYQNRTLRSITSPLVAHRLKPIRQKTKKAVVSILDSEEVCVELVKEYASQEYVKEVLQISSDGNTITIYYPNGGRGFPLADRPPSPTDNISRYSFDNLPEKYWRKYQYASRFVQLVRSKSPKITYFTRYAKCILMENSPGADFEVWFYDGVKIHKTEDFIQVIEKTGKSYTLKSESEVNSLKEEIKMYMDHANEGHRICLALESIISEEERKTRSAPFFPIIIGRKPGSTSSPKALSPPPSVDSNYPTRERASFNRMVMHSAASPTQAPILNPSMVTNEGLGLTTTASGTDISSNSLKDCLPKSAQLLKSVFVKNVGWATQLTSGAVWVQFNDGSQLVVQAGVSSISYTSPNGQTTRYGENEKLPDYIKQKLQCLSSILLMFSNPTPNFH
The series is described as follows: KINOMEscan kinase selectivity panel. The class given is binding. The settings on record: 1 μM.

Series [10] concerns the target c-Jun N-terminal kinase 3 (JNK3) (Homo sapiens, UniProt P53779). Nature of the series: KINOMEscan kinase selectivity panel. The settings on record: 1 μM. The class given is binding.
A short description of series [11]: behaviour in buffer at higher concentrations. The series is classed as physicochemical.
Series [12] has as its target aurora kinase B (AURKB) (Homo sapiens, UniProt Q96GD4). Nature of the series: KINOMEscan kinase selectivity panel. The series is classed as binding. To be noted: 1 μM.
The subject of series [13] is EGFR and ERK1/2 phosphorylation in EGF-stimulated HeLa cells. Nature of the series: PI3K inhibition in live cells, Western blot of EGFR and ERK1/2 phosphorylation. The series is classed as cell-based. The settings on record: serum-starved HeLa cells, 10 min pretreatment, EGF stimulation. The essentials: as §1

Chain of c-Jun N-terminal kinase 3 (JNK3) (P53779 whole entry): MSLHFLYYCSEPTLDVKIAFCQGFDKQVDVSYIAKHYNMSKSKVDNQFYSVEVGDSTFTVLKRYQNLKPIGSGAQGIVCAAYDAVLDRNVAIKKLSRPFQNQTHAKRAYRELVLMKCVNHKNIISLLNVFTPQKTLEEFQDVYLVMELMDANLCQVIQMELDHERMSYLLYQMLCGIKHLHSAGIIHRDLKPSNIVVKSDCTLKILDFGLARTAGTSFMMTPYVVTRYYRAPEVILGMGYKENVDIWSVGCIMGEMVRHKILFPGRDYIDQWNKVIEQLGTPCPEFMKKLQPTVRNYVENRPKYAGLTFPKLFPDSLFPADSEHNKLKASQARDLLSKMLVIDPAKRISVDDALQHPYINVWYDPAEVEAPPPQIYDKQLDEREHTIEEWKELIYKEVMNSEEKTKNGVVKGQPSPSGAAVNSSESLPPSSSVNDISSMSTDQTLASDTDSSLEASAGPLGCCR
Chain of aurora kinase B (AURKB) (Q96GD4 whole entry): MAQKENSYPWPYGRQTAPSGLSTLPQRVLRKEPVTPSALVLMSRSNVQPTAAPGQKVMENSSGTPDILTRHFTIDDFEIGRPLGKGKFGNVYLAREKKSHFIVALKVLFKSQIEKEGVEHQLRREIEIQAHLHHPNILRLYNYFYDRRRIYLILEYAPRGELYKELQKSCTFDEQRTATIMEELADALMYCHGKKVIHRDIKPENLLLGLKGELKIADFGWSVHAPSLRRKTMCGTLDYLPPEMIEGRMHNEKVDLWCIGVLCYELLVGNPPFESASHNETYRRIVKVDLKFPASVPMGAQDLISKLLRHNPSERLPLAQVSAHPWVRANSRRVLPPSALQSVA

With `CO/C=C/C(=O)c1ccccn1` [compound 6, (E)-3-methoxy-1-(pyridin-2-yl)prop-2-en-1-one], the “reaction with N^α-acetyl lysine” value in series [1] is “no reaction was observed”.

As to `CO/C=C/C(=O)c1cc2c3c(c(N)cc(NC(=O)C(C)C)c3n1)N=C2` [neolymphostin, neolymphostin A], the “% vs. control” value in [2] came out at 0.15%; in series [3] it was 0%; in [5], 1.5%; in series [8], 0.25%; in series [9], 0.95%; in series [10] it was 0.2%. Besides, the “% vs. control” value in series [12] is 1.9%. Moreover, the “time to complete covalent modification of the kinase” value in [4] was no more than 2 min. The “effect on AKT phosphorylation” value in [6] was “blocked phosphorylation of AKT at S473 and T308”. Also, in series [7], the GI50 lay in the range of 6 to 840 nM. Also, the solubility behaviour result in series [11] was “appears to aggregate and “crash out” of solution at higher concentrations in buffer”. Also, in [13], the “effect on EGFR or ERK1/2 phosphorylation” value was “did not affect phosphorylation of EGFR or ERK1/2; also recorded: no apparent effect”.

In the case of `CC(C)C(=O)Nc1cc(N)c2c3c(cc(C(=O)CCO)nc13)C=N2` [neolymphostinol], the “effect on AKT phosphorylation” value in series [6] was “largely unaffected”.

Turning to `COC[C@H]1OC(=O)c2coc3c2[C@@]1(C)C1=C(C3=O)[C@@H]2CCC(=O)[C@@]2(C)C[C@H]1OC(C)=O` [wortmannin, reference compound], in [6], the “effect on AKT phosphorylation” value is “blocked phosphorylation of AKT on Ser473 and Thr308”. For the same molecule, the “effect on EGFR or ERK1/2 phosphorylation” value in [13] is reported as “without affecting phosphorylation of EGFR or ERK1/2”.
